Experiments:
[1] = system: 5′-fluorescein labeled HCV SLIIb; assay: Reaction kinetics via fluorescence; type: biochemical, hepatitis C virus; details: pseudo Michaelis-Menten, catalytic efficiency
Outline: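 Copper–peptide complexes were formed at 1.1:1 peptide:Cu. Each complex was added to 333 nM 5′-fluorescein-SLIIb with 1 mM ascorbic acid and 1 mM H2O2 in 20 mM HEPES (pH 7.4, 100 mM NaCl) at 25 °C. Fluorescence loss was followed at ex 491/em 518 nm and converted to RNA concentration by a calibration curve. Initial velocities were plotted against catalyst concentration and fit to Michaelis–Menten to give KM and kcat. Values are the mean of ≥3 trials.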

[2] = system: fluorescein-labeled IRES SLIIb; assay: Time-dependent MALDI-TOF mass spectrometry of SLIIb cleavage; type: biochemical, hepatitis C virus; details: for Initial Rate (%Overhang/min), 2′, 3′-cPO4: overhang 2′,3′-cyclic phosphates; for Initial Rate (%Overhang/min), 2′, 3′-cPO4 / Initial Rate (%Overhang/min), 3′-AL / Initial Rate (%Overhang/min), 3′-OH / Initial Rate (%Overhang/min), 3′-PO4 / Initial Rate (%Overhang/min), 3′-PGA / Initial Rate (%Overhang/min), 3′-PG / Initial Rate (%Overhang/min), 5′-AL / Initial Rate (%Overhang/min), 5′-GemDiol / Initial Rate (%Overhang/min), 5′-OH / Initial Rate (%Overhang/min), 5′-PO4 / Initial Rate (%Overhang/min), 5′-PPA: MALDI-TOF time dependence; for Initial Rate (%Overhang/min), 3′-AL: overhang 3′-aldehyde; for Initial Rate (%Overhang/min), 3′-OH: overhang 3′-hydroxyl; for Initial Rate (%Overhang/min), 3′-PO4: overhang 3′-phosphates; for Initial Rate (%Overhang/min), 3′-PGA: overhang 3′-phosphoglycaldehyde; for Initial Rate (%Overhang/min), 3′-PG: overhang 3′-phosphoglycolate; for Initial Rate (%Overhang/min), 5′-AL: overhang 5′-aldehyde; for Initial Rate (%Overhang/min), 5′-GemDiol: overhang 5′-geminal diol; for Initial Rate (%Overhang/min), 5′-OH: overhang 5′-hydroxyl; for Initial Rate (%Overhang/min), 5′-PO4: overhang 5′-phosphate; for Initial Rate (%Overhang/min), 5′-PPA: overhang 5′-phosphopropenal; for Relative Initial Rate (Normalized Intensity/min × 1000), position A6 / Relative Initial Rate (Normalized Intensity/min × 1000), position A15 / Relative Initial Rate (Normalized Intensity/min × 1000), position A19 / Relative Initial Rate (Normalized Intensity/min × 1000), position A27 / Relative Initial Rate (Normalized Intensity/min × 1000), position A30 / Relative Initial Rate (Normalized Intensity/min × 1000), position C10 / Relative Initial Rate (Normalized Intensity/min × 1000), position C33 / Relative Initial Rate (Normalized Intensity/min × 1000), position G5 / Relative Initial Rate (Normalized Intensity/min × 1000), position G9 / Relative Initial Rate (Normalized Intensity/min × 1000), position G11 / Relative Initial Rate (Normalized Intensity/min × 1000), position G28 / Relative Initial Rate (Normalized Intensity/min × 1000), position U12 / Relative Initial Rate (Normalized Intensity/min × 1000), position U14 / Relative Initial Rate (Normalized Intensity/min × 1000), position U25 / Relative Initial Rate (Normalized Intensity/min × 1000), position U26 / Relative Initial Rate (Normalized Intensity/min × 1000), position U29 / Relative Initial Rate (Normalized Intensity/min × 1000), position U31: 10 μM SLIIb, 10 μM copper-peptide
Outline: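 Reactions contained 10 μM Fl-SLIIb, 10 μM Cu–peptide, 1 mM ascorbate and 1 mM H2O2, and were sampled at 2–180 min. They were quenched on ice, C18-desalted, and analysed by negative-ion reflectron MALDI-TOF (HPA/ammonium citrate matrix, ≥1000 shots). Peaks with m/z >1500 and S/N >5 were assigned against expected product masses. Products were summed per overhang type and expressed as a fraction at each time point. Initial rate was taken from the linear region (first ~40 min).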

GGHKFRY-Cu [8-Cu]
kcat/KM [1]: 120 M⁻¹ s⁻¹
Initial Rate (%Overhang/min), 2′, 3′-cPO4 [2]: 0.1 ± 0.1 %Overhang/min
Initial Rate (%Overhang/min), 3′-AL [2]: 0.2 ± 0.1 %Overhang/min
Initial Rate (%Overhang/min), 3′-OH [2]: 0.4 ± 0.1 %Overhang/min
Initial Rate (%Overhang/min), 3′-PO4 [2]: 1.3 ± 0.2 %Overhang/min
Initial Rate (%Overhang/min), 3′-PGA [2]: 0.3 ± 0.1 %Overhang/min
Initial Rate (%Overhang/min), 3′-PG [2]: 0.1 ± 0.1 %Overhang/min
Initial Rate (%Overhang/min), 5′-AL [2]: 0.9 ± 0.1 %Overhang/min
Initial Rate (%Overhang/min), 5′-GemDiol [2]: 0.5 ± 0.1 %Overhang/min
Initial Rate (%Overhang/min), 5′-OH [2]: 1.1 ± 0.4 %Overhang/min
Initial Rate (%Overhang/min), 5′-PO4 [2]: 0.7 ± 0.1 %Overhang/min
Initial Rate (%Overhang/min), 5′-PPA [2]: 0.7 ± 0.1 %Overhang/min
Relative Initial Rate (Normalized Intensity/min × 1000), position A6 [2]: - ^a
Relative Initial Rate (Normalized Intensity/min × 1000), position A15 [2]: - ^a
Relative Initial Rate (Normalized Intensity/min × 1000), position A19 [2]: - ^a
Relative Initial Rate (Normalized Intensity/min × 1000), position A27 [2]: 1.1 ± 0.3 Normalized Intensity/min × 1000
Relative Initial Rate (Normalized Intensity/min × 1000), position A30 [2]: <1 Normalized Intensity/min × 1000
Relative Initial Rate (Normalized Intensity/min × 1000), position C10 [2]: - ^a
Relative Initial Rate (Normalized Intensity/min × 1000), position C33 [2]: - ^a
Relative Initial Rate (Normalized Intensity/min × 1000), position G5 [2]: 3.7 ± 1.8 Normalized Intensity/min × 1000
Relative Initial Rate (Normalized Intensity/min × 1000), position G9 [2]: - ^a
Relative Initial Rate (Normalized Intensity/min × 1000), position G11 [2]: 0.6 ± 0.2 Normalized Intensity/min × 1000
Relative Initial Rate (Normalized Intensity/min × 1000), position G28 [2]: <1 Normalized Intensity/min × 1000
Relative Initial Rate (Normalized Intensity/min × 1000), position U12 [2]: - ^a
Relative Initial Rate (Normalized Intensity/min × 1000), position U14 [2]: - ^a
Relative Initial Rate (Normalized Intensity/min × 1000), position U25 [2]: <1 Normalized Intensity/min × 1000
Relative Initial Rate (Normalized Intensity/min × 1000), position U26 [2]: <1 Normalized Intensity/min × 1000
Relative Initial Rate (Normalized Intensity/min × 1000), position U29 [2]: <1 Normalized Intensity/min × 1000
Relative Initial Rate (Normalized Intensity/min × 1000), position U31 [2]: - ^a

GGHNRFK-Cu [10-Cu]
kcat/KM [1]: 67 M⁻¹ s⁻¹

GGHDRFK-Cu [9-Cu]
kcat/KM [1]: 550 M⁻¹ s⁻¹

GGHARFK-Cu [4-Cu]
kcat/KM [1]: 633 M⁻¹ s⁻¹
Initial Rate (%Overhang/min), 2′, 3′-cPO4 [2]: 0.5 ± 0.1 %Overhang/min
Initial Rate (%Overhang/min), 3′-AL [2]: 0.5 ± 0.1 %Overhang/min
Initial Rate (%Overhang/min), 3′-OH [2]: 1.2 ± 0.4 %Overhang/min
Initial Rate (%Overhang/min), 3′-PO4 [2]: 0.1 ± 0.1 %Overhang/min
Initial Rate (%Overhang/min), 3′-PGA [2]: 1.1 ± 0.4 %Overhang/min
Initial Rate (%Overhang/min), 3′-PG [2]: 1.5 ± 0.4 %Overhang/min
Initial Rate (%Overhang/min), 5′-AL [2]: 0.2 ± 0.1 %Overhang/min
Initial Rate (%Overhang/min), 5′-GemDiol [2]: 0.8 ± 0.1 %Overhang/min
Initial Rate (%Overhang/min), 5′-OH [2]: 1.1 ± 0.4 %Overhang/min
Initial Rate (%Overhang/min), 5′-PO4 [2]: 0.4 ± 0.1 %Overhang/min
Initial Rate (%Overhang/min), 5′-PPA [2]: 1.4 ± 0.3 %Overhang/min
Relative Initial Rate (Normalized Intensity/min × 1000), position A6 [2]: - ^a
Relative Initial Rate (Normalized Intensity/min × 1000), position A15 [2]: 14.2 ± 4.6 Normalized Intensity/min × 1000
Relative Initial Rate (Normalized Intensity/min × 1000), position A19 [2]: 2.9 ± 1.4 Normalized Intensity/min × 1000
Relative Initial Rate (Normalized Intensity/min × 1000), position A27 [2]: 2.1 ± 0.3 Normalized Intensity/min × 1000
Relative Initial Rate (Normalized Intensity/min × 1000), position A30 [2]: <1 Normalized Intensity/min × 1000
Relative Initial Rate (Normalized Intensity/min × 1000), position C10 [2]: - ^a
Relative Initial Rate (Normalized Intensity/min × 1000), position C33 [2]: - ^a
Relative Initial Rate (Normalized Intensity/min × 1000), position G5 [2]: - ^a
Relative Initial Rate (Normalized Intensity/min × 1000), position G9 [2]: 2.0 ± 0.5 Normalized Intensity/min × 1000
Relative Initial Rate (Normalized Intensity/min × 1000), position G11 [2]: - ^a
Relative Initial Rate (Normalized Intensity/min × 1000), position G28 [2]: - ^a
Relative Initial Rate (Normalized Intensity/min × 1000), position U12 [2]: - ^a
Relative Initial Rate (Normalized Intensity/min × 1000), position U14 [2]: - ^a
Relative Initial Rate (Normalized Intensity/min × 1000), position U25 [2]: - ^a
Relative Initial Rate (Normalized Intensity/min × 1000), position U26 [2]: 1.9 ± 0.4 Normalized Intensity/min × 1000
Relative Initial Rate (Normalized Intensity/min × 1000), position U29 [2]: - ^a
Relative Initial Rate (Normalized Intensity/min × 1000), position U31 [2]: 1.4 ± 0.4 Normalized Intensity/min × 1000

GGHYRFA-Cu [7-Cu]
kcat/KM [1]: 417 M⁻¹ s⁻¹
Initial Rate (%Overhang/min), 2′, 3′-cPO4 [2]: 0.1 ± 0.1 %Overhang/min
Initial Rate (%Overhang/min), 3′-AL [2]: 0.8 ± 0.1 %Overhang/min
Initial Rate (%Overhang/min), 3′-OH [2]: 0.4 ± 0.1 %Overhang/min
Initial Rate (%Overhang/min), 3′-PO4 [2]: 0.1 ± 0.1 %Overhang/min
Initial Rate (%Overhang/min), 3′-PGA [2]: 0.6 ± 0.2 %Overhang/min
Initial Rate (%Overhang/min), 3′-PG [2]: 0.2 ± 0.1 %Overhang/min
Initial Rate (%Overhang/min), 5′-AL [2]: 1.5 ± 0.5 %Overhang/min
Initial Rate (%Overhang/min), 5′-GemDiol [2]: 0.2 ± 0.1 %Overhang/min
Initial Rate (%Overhang/min), 5′-OH [2]: 1.1 ± 0.2 %Overhang/min
Initial Rate (%Overhang/min), 5′-PO4 [2]: 0.5 ± 0.2 %Overhang/min
Initial Rate (%Overhang/min), 5′-PPA [2]: 0.5 ± 0.1 %Overhang/min
Relative Initial Rate (Normalized Intensity/min × 1000), position A6 [2]: - ^a
Relative Initial Rate (Normalized Intensity/min × 1000), position A15 [2]: - ^a
Relative Initial Rate (Normalized Intensity/min × 1000), position A19 [2]: 0.8 ± 0.4 Normalized Intensity/min × 1000
Relative Initial Rate (Normalized Intensity/min × 1000), position A27 [2]: - ^a
Relative Initial Rate (Normalized Intensity/min × 1000), position A30 [2]: 1.0 ± 0.4 Normalized Intensity/min × 1000
Relative Initial Rate (Normalized Intensity/min × 1000), position C10 [2]: - ^a
Relative Initial Rate (Normalized Intensity/min × 1000), position C33 [2]: - ^a
Relative Initial Rate (Normalized Intensity/min × 1000), position G5 [2]: - ^a
Relative Initial Rate (Normalized Intensity/min × 1000), position G9 [2]: <1 Normalized Intensity/min × 1000
Relative Initial Rate (Normalized Intensity/min × 1000), position G11 [2]: 1.6 ± 0.7 Normalized Intensity/min × 1000
Relative Initial Rate (Normalized Intensity/min × 1000), position G28 [2]: - ^a
Relative Initial Rate (Normalized Intensity/min × 1000), position U12 [2]: <1 Normalized Intensity/min × 1000
Relative Initial Rate (Normalized Intensity/min × 1000), position U14 [2]: - ^a
Relative Initial Rate (Normalized Intensity/min × 1000), position U25 [2]: <1 Normalized Intensity/min × 1000
Relative Initial Rate (Normalized Intensity/min × 1000), position U26 [2]: <1 Normalized Intensity/min × 1000
Relative Initial Rate (Normalized Intensity/min × 1000), position U29 [2]: 2.9 ± 0.6 Normalized Intensity/min × 1000
Relative Initial Rate (Normalized Intensity/min × 1000), position U31 [2]: - ^a

GGHYAFK-Cu [5-Cu]
kcat/KM [1]: 300 M⁻¹ s⁻¹
Initial Rate (%Overhang/min), 2′, 3′-cPO4 [2]: 0.2 ± 0.1 %Overhang/min
Initial Rate (%Overhang/min), 3′-AL [2]: 0.2 ± 0.1 %Overhang/min
Initial Rate (%Overhang/min), 3′-OH [2]: 1.2 ± 0.1 %Overhang/min
Initial Rate (%Overhang/min), 3′-PO4 [2]: 0.8 ± 0.1 %Overhang/min
Initial Rate (%Overhang/min), 3′-PGA [2]: 0.1 ± 0.1 %Overhang/min
Initial Rate (%Overhang/min), 3′-PG [2]: 0.1 ± 0.1 %Overhang/min
Initial Rate (%Overhang/min), 5′-AL [2]: 1.0 ± 0.2 %Overhang/min
Initial Rate (%Overhang/min), 5′-GemDiol [2]: 0.5 ± 0.1 %Overhang/min
Initial Rate (%Overhang/min), 5′-OH [2]: 0.6 ± 0.1 %Overhang/min
Initial Rate (%Overhang/min), 5′-PO4 [2]: 1.5 ± 0.6 %Overhang/min
Initial Rate (%Overhang/min), 5′-PPA [2]: 0.2 ± 0.1 %Overhang/min
Relative Initial Rate (Normalized Intensity/min × 1000), position A6 [2]: - ^a
Relative Initial Rate (Normalized Intensity/min × 1000), position A15 [2]: - ^a
Relative Initial Rate (Normalized Intensity/min × 1000), position A19 [2]: 1.0 ± 0.7 Normalized Intensity/min × 1000
Relative Initial Rate (Normalized Intensity/min × 1000), position A27 [2]: 1.1 ± 0.3 Normalized Intensity/min × 1000
Relative Initial Rate (Normalized Intensity/min × 1000), position A30 [2]: - ^a
Relative Initial Rate (Normalized Intensity/min × 1000), position C10 [2]: 1.0 ± 0.2 Normalized Intensity/min × 1000
Relative Initial Rate (Normalized Intensity/min × 1000), position C33 [2]: <1 Normalized Intensity/min × 1000
Relative Initial Rate (Normalized Intensity/min × 1000), position G5 [2]: <1 Normalized Intensity/min × 1000
Relative Initial Rate (Normalized Intensity/min × 1000), position G9 [2]: - ^a
Relative Initial Rate (Normalized Intensity/min × 1000), position G11 [2]: - ^a
Relative Initial Rate (Normalized Intensity/min × 1000), position G28 [2]: - ^a
Relative Initial Rate (Normalized Intensity/min × 1000), position U12 [2]: <1 Normalized Intensity/min × 1000
Relative Initial Rate (Normalized Intensity/min × 1000), position U14 [2]: - ^a
Relative Initial Rate (Normalized Intensity/min × 1000), position U25 [2]: 3.1 ± 0.6 Normalized Intensity/min × 1000
Relative Initial Rate (Normalized Intensity/min × 1000), position U26 [2]: - ^a
Relative Initial Rate (Normalized Intensity/min × 1000), position U29 [2]: - ^a
Relative Initial Rate (Normalized Intensity/min × 1000), position U31 [2]: - ^a

GGHFRFK-Cu [12-Cu]
kcat/KM [1]: 167 M⁻¹ s⁻¹

Source: paper PMC5970367 (Chembiochem : a European journal of chemical biology, 2017)
